Only some compounds are listed: those with a hit (about 2.5% of all), similar ones and a draw of the others.
AF4-AF9 inh: inhibitors of human MLL-AF4/AF9 interaction | 350,000 compounds, 0.47% hits | P42568 | AID 651704 | AlphaScreen, biotin-AF4 peptide binding to FLAG-AF9 | inhibition, % at 10 µM;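 active = every replicate reaching a set inhibition limit, whatever the replicate mean, cut at about 25% in these data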;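 also: 0% = plate neutral control median and 100% = total signal loss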
Target sequence (P42568 whole entry, looked up): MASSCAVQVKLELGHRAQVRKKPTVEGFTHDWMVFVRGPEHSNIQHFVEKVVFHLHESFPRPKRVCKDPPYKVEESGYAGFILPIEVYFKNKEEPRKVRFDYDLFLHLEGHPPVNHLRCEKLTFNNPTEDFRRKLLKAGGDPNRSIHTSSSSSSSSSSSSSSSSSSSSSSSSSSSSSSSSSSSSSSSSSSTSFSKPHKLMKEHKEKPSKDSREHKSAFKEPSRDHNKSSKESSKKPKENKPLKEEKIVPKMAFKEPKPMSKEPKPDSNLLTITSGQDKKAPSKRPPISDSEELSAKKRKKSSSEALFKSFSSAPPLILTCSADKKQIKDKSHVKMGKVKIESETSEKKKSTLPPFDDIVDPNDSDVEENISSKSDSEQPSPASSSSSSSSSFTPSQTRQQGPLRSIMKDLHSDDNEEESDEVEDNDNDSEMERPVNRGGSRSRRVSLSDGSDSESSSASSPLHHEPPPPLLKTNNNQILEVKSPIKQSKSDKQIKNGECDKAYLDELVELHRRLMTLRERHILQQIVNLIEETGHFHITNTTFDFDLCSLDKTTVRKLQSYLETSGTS
EWS-Fli inh: inhibitors of EWS/Fli oncoprotein transcriptional activity | A673 NR0B1-luciferase reporter, viability-normalised | inhibition, % at 12.6 µM | 350,000 compounds, 0.67% hits | AID 651661;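 active = mean inhibition of at least 50% after viability correction, with every replicate also passing that limit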;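 also: firefly luciferase signal divided by Alamar Blue viability fluorescence both relative to DMSO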
PAX8 inh HTS: PAX8 transcriptional activity inhibition; inhibition, % at 12.6 µM; 360,000 compounds, 1.2% hits; RMG-I TPO-luciferase reporter, SteadyGlo, 24 h;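 active = mean replicate inhibition at least 60% with every replicate also reaching 60%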;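 also: luciferase light reporting Pax8 driven TPO promoter activity; plate controls were median of neutral control wells for no effect and mitoxantrone controls for full effect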
Env fusion inh: inhibitors of HIV Env-mediated cell fusion; HeLa-JRFL Env/CEM21 cell fusion, luciferase; inhibition, % at 12.3 µM; 360,000 compounds, 1.1% hits;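 active = mean replicate inhibition score of at least 50 and every replicate individually at or above 50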;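 also: 0% = plate neutral controls and 100% = maraviroc near 300 nM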
FN deposition inh: fibronectin deposition inhibition; AH1F fibroblasts, Alexa488-fibronectin deposition fluorescence, overnight; 350,000 compounds, 0.086% hits; inhibition, % at 12.6 µM;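 active = mean inhibition across replicates of 30% or more, regardless of how many single replicates reach that level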;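 also: positive control wells lacked labelled fibronectin entirely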
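Material – AH1F fibroblast monolayer, labelled fibronectin deposition · Reagent – labelled fibronectin 24 nM · Timing – 1 h adhesion, overnight exposure · Measured by – fluorescence at 485 nm excitation, 525 nm emission · Read-out – inhibition of fibronectin deposition signal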
Glyco luc inh: N-linked glycosylation inhibition; D54 ERlucT glycosylation luciferase reporter, 24 h; percent of 100 nM tunicamycin response; reporter increase, % at 12.5 µM; 360,000 compounds, 0.23% hits;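 active = mean luciferase reporter signal, scaled so untreated is 0 and the glycosylation-blocking control 100, at or above a set limit in every replicate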;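 also: luciferase carries N-glycosylation sites so blocking glycosylation raises the light; 0% = median of neutral control wells and 100% = median of 100 nM tunicamycin wells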
* marks the source's active call; other numbers are inactive results; ? = inconclusive; · = not tested or not shown; [ ] = dose if it differs, or a comment.

SMILES | AF4-AF9 inh | EWS-Fli inh | PAX8 inh HTS | Env fusion inh | FN deposition inh | Glyco luc inh
COc1ccc(C(=O)OCC(=O)c2ccc(C3CCCCC3)cc2)cc1 | · | · | · | · | · | -5
COc1ccc(CNC(=O)N2[C@H]3CC[C@@H]2C=C(c2ccc(F)cc2OCc2ccccc2)C3)cc1OC | 0 | -35 | 26 | 0 | · | -14
C[C@H](CO)N1C[C@H](C)[C@H](CN(C)S(=O)(=O)c2ccccc2)Oc2ccc(NS(=O)(=O)c3ccc(F)cc3)cc2CC1=O | -2 | 1 | · | 58*[16.7 µM] | · | ·
C[C@@H]1CN([C@H](C)CO)C(=O)c2cccc(NC(=O)c3nc4ccccc4s3)c2O[C@@H]1CN(C)C(=O)Nc1cccc2ccccc12 | 1 | -16 | · | · | -17 | ·
C[C@H]1CCCCO[C@H](CN(C)C(=O)Nc2ccc(F)cc2)[C@@H](C)CN([C@@H](C)CO)C(=O)c2cc(NC(=O)Nc3ccc(F)cc3)ccc2O1 | 0 | 1 | -10 | 62*[16.7 µM] | 1 | ·
COc1ccc(S(=O)(=O)N[C@@H]2CC[C@H](CC(=O)NCCc3ccncc3)O[C@@H]2CO)cc1 | -1 | 8 | -11 | 4[16.7 µM] | · | ·
C[C@H](CO)N1C[C@H](C)[C@H](CN(C)C(=O)Nc2ccccc2)Oc2ccc(NS(C)(=O)=O)cc2CC1=O | -4 | -12 | -16 | · | -5 | ·
CCOc1cc(/C=N/Nc2cccc(C(=O)O)c2)ccc1OC(=O)c1ccccc1 | 3 | -48 | 67* | 65* | 6 | -7
COc1cccc(C(=O)COc2ccc3c(C)cc(=O)oc3c2)c1 | 1 | 15 | -4 | 5 | -4 | 38*
Cc1cccc(N2CCN(C(=O)c3[nH]c(C(F)(F)F)nc3-c3ccccc3)CC2)c1C | 0 | 35 | 77* | 38 | -15 | 7
COc1ccc(Nc2n[nH]c(N)c2C(N)=O)cc1 | 29* | -6 | 8 | -16 | 8 | 0
CC1(C(=O)NCc2ccc(F)c(F)c2)Cc2c(-c3cccc(C(N)=O)c3)ccnc2O1 (stereo not drawn) | 0 | 21 | 12 | -13 | 10 | 18
NC(=NCc1ccccc1)c1cccc([N+](=O)[O-])c1 | 1 | 18 | -4 | -14 | -1 | 3
COCC(=O)N1CC[C@H]2[C@@H]1c1cc(-c3ccc(F)cc3)ccc1N(C)[C@H]2CO | 3 | -3 | -12 | · | -2 | ·
C[C@H]1CN([C@@H](C)CO)C(=O)c2cc(/C=C/c3ccccc3)cnc2O[C@@H]1CN(C)C(=O)C1CC1 | · | -12 | · | -8[16.7 µM] | -24 | ·
C[C@H](CO)N1C[C@H](C)[C@H](CN(C)Cc2ccc(C(=O)O)cc2)OCCCC[C@H](C)Oc2ccc(NS(=O)(=O)c3cccs3)cc2C1=O | -3 | -9 | 3 | -19[16.7 µM] | · | ·
C[C@H](CO)N1C[C@H](C)[C@H](CN(C)CC2CCCCC2)Oc2ccc(NC(=O)Nc3ccc(F)cc3)cc2CC1=O | 0 | 60* | 9 | 18[16.7 µM] | · | ·
O=C(c1ccccc1F)N1N=C(C(F)(F)F)CC1(O)c1ccccc1 (stereo not drawn) | 3 | 5 | 1 | -25 | -6 | -4
CN1CCN(CCCNCc2cn(CCC#N)c3ccccc23)CC1 | 25* | 8 | 9 | -3 | -10 | -1
CCO[C@H]1OC(C(=O)NCc2nc3ccccc3[nH]2)=C[C@@H](C2CC2)[C@@H]1CCCO | 2 | 61* | 20 | -115 | 1 | 20
CC(C)NC(=O)N1[C@H](C(=O)N2CCOCC2)[C@@H](CO)[C@@H]2Cn3c(ccc(-c4ccc(F)cc4)c3=O)[C@@H]21 | 2 | 3 | · | · | · | ·
C[C@H](CO)N1C[C@H](C)[C@@H](CN(C)C)OCCCC[C@H](C)Oc2ccc(NC(=O)CCC(F)(F)F)cc2C1=O | · | -7 | -6 | 2[16.7 µM] | · | ·
CN(C)C(=O)C[C@H]1C[C@@H]2c3cc(NC(=O)c4ccc5c(c4)OCO5)ccc3O[C@@H]2[C@@H](CO)O1 | -1 | -10 | · | · | -3 | ·
O=C1/C(=C/c2ccc(F)cc2)SC(=S)N1CC(=O)N1CCCCC1c1cccnc1 (stereo not drawn) | 7 | 6 | 70* | -1 | 5 | -7
Cc1ccc(-c2ccc3c(c2)O[C@H](CN(C)Cc2ccncc2)[C@H](C)CN([C@@H](C)CO)S3(=O)=O)cc1 | -5 | -4 | · | ? | -9 | ·
SMILES | AF4-AF9 inh | EWS-Fli inh | PAX8 inh HTS | Env fusion inh | FN deposition inh | Glyco luc inh
Cc1cccc(-c2ccc([C@H]3[C@@H](CO)N4CCCCN(S(=O)(=O)c5cccc(C)c5)C[C@H]34)cc2)c1 | 1 | 21 | -19 | · | · | ·
N#Cc1cccc(C#N)c1N1CCC(C#N)CC1 | -1 | -9 | -17 | -1 | -17 | 0
Cc1ccc2c(C)nc(Nc3nc(CSc4nnnn4-c4ccccc4)cc(=O)[nH]3)nc2c1 | · | · | · | 70* | 5 | -11
CCn1ncc(C2=NOC(C(=O)NCc3ccc(Cl)cc3)C2)c1C (stereo not drawn) | · | · | · | -97 | -9 | 36*
Cc1cc(N/N=C/c2ccccc2)nc(NCc2ccccc2)n1 | 5 | 2 | -69 | -16 | · | -3
C[C@H]1CCCCO[C@@H](CN(C)Cc2ccccc2)[C@@H](C)CN([C@@H](C)CO)C(=O)c2cc(NC(=O)Nc3ccc(F)cc3)ccc2O1 | 10 | 11 | 49 | 70*[16.7 µM] | · | ·
O=C(COc1ccc(-c2nnco2)cc1)Nc1ccc(C(F)(F)F)cc1 | -4 | -2 | 1 | 55* | · | -2
CCOc1ccc(-c2cc(CCCC(=O)Nc3cccc(OC)c3)no2)cc1 | -4 | 64* | 1 | 76* | 2 | 19
C[C@@H]1CN([C@@H](C)CO)S(=O)(=O)c2ccc(C#Cc3ccccc3F)cc2O[C@H]1CN(C)CC1CCOCC1 | -2 | 23 | 94* | 21[16.7 µM] | · | ·
Cc1noc(C)c1S(=O)(=O)Nc1ccc2c(c1)C(=O)N([C@H](C)CO)C[C@H](C)[C@@H](CN(C)C(=O)Nc1ccc(C(F)(F)F)cc1)OCCCC[C@H](C)O2 | 6 | -18 | 86* | 44[16.7 µM] | · | ·
CCNc1ncnc2c1cnn2C1CCCO1 (stereo not drawn) | -44 | 10 | -21 | 74* | 2 | 1
COc1ccc(NC(=O)N2C[C@@H](O)COC[C@H]3O[C@@H](CC(=O)N4CCN(C)CC4)CC[C@@H]32)cc1 | -2 | -14 | -8 | · | -5 | ·
Cc1cccc(NC(=O)c2ccc(S(=O)(=O)N3CCCCC3)cc2)n1 | -384 | -7 | -11 | 0 | 38* | -3
C[C@@H]1CN([C@H](C)CO)C(=O)c2cc(NC(=O)CCCN(C)C)ccc2O[C@@H](C)CCCCO[C@H]1CN(C)Cc1ccccc1 | -4 | -2 | -3 | -8[16.7 µM] | -5 | ·

Assay outcomes from PubChem BioAssay.
